Measurements as given in PubChem BioAssay.
Active and inactive are the calls of the source.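 The calls were made as follows, unless noted: active = viability at or under a set limit in both replicates, limit being median viability minus 3 SD (cut at about 48% in these data, passing the limit was not always enough); inconclusive = at or under the limit in just one replicate; inactive = at or above the limit in both replicates.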

How the values were obtained:
[1] = Her2 expression decrease, cell viability multiplex – SKBR3 breast tumor cells, AlphaScreen, ATP viability, primary screen (AID 461;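 active = Her2 level under about 52% in both replicate screens, with viability over 70% of control, limit read from the data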;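 as to Her2 level: lower value means less Her2 protein in the cells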;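 as to viability: percent of carrier control wells set as 100% viability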); settings: SKBR3 Her2 protein level, 18-24 h, measured here: SKBR3 viability, ATP luminescence, at 10 µM
[2] = biological target: Receptor tyrosine-protein kinase erbB-2 (Homo sapiens) (UniProt P04626); test: as above; settings: 18-24 h, at 10 µM, stronger effect = lower value
[3] = reduced viability of SK-BR-3 breast cancer cells – cell-based, 24 h, human, pilot screen (AID 572;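 active = viability at or below 10% of carrier control in both of two separate runs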;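 also: compound exposure lasted between 18 and 24 h rather than exactly 24 h; 100% = carrier-treated control wells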); settings: SK-BR-3 viability, CellTiter-Glo luminescence, at 10 µM, stronger effect = lower value
[4] = HUVEC growth inhibition – cell-based, human, primary screen (AID 575;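 active = viability at or below 30% in both replicate assays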;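 also: 100% = median of untreated cell wells with 0.1% DMSO on each plate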); settings: HUVEC proliferation, CellTiter-Glo luminescence, 72 h; at 10 µM; stronger effect = lower value
Outline: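 Test system: HUVEC primary cells. Quantity: 1250 endothelial cells in each well. Dosing: single-point 10 µM, DMSO 0.1% final. Incubation: 72 h treatment at 37 °C. Measured by: CTG luminescence. Control set: DMSO cell controls and MePR drug controls. Plate: collagen-coated 384-well format.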

[5] = H69AR cell proliferation blockers – human, duplicate replicates, primary screen (AID 580); settings: H69AR lung tumor cells viability, ATP luminescence, 72 h; at 10 µM; stronger effect = lower value;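 also: 100% = mean luminescence of untreated wells and 0% = no signal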
[6] = MRP1 drug-resistance reversers in H69AR cells – cell-based, doxorubicin co-treatment, pilot screen (AID 601;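 active = viability loss from added drug above about 55%, and viability with drug at most 40%, in both replicates, limit read from the data, passing the limit was not always enough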); settings: CellTiter-Glo, 72 h, at 10 µM; for differential viability (reversal): stronger effect = higher value
[7] = yeast transport mutant growth inhibition pilot in 384-well plates, post-Golgi transport modulator project (AID 636; in the data active = inhibition above about 31%); settings: absorbance 615 nm, about 18 h, stronger effect = higher value
[8] = growth suppression of yeast trafficking mutant, preliminary HTS, modulators of trafficking downstream of Golgi apparatus project, 1536-format plate, OD 615 nm (AID 637; in the data active = inhibition above about 30%); settings: yeast transport mutant growth, absorbance 615 nm, 18 h; stronger effect = higher value
[9] = H69AR cells + 2 uM doxorubicin, measured here: viability with 2 uM doxorubicin, stronger effect = lower value
[10] = H69AR cells, compound alone cytotoxicity

Sequence of Receptor tyrosine-protein kinase erbB-2 (Homo sapiens) (P04626 whole entry, looked up): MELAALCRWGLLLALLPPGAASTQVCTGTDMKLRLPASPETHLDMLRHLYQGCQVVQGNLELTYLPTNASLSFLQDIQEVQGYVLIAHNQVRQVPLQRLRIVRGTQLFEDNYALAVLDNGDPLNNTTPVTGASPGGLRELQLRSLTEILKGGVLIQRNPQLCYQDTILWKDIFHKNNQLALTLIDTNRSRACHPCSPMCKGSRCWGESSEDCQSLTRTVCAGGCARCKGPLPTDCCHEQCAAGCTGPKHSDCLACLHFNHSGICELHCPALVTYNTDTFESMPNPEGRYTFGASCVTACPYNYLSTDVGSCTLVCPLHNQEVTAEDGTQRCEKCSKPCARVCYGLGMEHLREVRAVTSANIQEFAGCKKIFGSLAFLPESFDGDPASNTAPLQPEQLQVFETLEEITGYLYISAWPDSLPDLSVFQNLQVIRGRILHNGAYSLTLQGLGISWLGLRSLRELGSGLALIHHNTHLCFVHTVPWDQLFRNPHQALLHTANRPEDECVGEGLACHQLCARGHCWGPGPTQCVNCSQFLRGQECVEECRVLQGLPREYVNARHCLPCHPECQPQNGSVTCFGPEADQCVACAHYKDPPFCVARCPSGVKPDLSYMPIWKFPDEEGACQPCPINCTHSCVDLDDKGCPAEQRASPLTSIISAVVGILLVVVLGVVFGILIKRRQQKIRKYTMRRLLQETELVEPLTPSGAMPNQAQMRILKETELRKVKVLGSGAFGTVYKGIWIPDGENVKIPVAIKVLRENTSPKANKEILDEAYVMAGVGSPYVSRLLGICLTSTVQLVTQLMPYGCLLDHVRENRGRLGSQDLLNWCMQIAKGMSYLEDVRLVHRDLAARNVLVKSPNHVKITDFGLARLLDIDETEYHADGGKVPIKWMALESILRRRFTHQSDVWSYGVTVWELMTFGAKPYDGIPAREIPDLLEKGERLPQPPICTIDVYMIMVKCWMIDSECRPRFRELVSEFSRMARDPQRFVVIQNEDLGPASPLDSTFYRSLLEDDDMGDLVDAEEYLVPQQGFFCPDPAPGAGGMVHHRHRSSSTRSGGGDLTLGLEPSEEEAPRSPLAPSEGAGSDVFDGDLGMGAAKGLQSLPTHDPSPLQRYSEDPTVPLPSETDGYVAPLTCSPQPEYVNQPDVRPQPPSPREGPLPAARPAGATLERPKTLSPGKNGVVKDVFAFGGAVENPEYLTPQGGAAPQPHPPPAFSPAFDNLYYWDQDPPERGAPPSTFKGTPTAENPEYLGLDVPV

Compound	viability [1]	Her2 level [2]	viability [3]	viability [4]	viability [5]	differential viability (reversal) ([6]; H69AR cells + 2 uM doxorubicin)	viability [6, 9]	viability [6, 10]	inhibition [7]	inhibition [8]
CC(=O)Nc1c(C(=O)C2CC2)oc2ccccc12	102%	124% (inactive)	102% (inactive)	96.9% (inactive)	90.2% (inactive)	7.75% (inactive)	82.5%	90.2%	-5.33% (inactive)	-5.4% (inactive)
CCCn1c2c(c(O)c(C(=O)NC)c1=O)CCCC2	124%	95% (inactive)	124% (inactive)	92.7% (inactive)	86% (inactive)	-7.29% (inactive)	93.3%	86%	-4.34% (inactive)	2.42% (inactive)
Cc1ccc(-n2ncc3c(=O)n(CC(=O)NC4CCCCC4)cnc32)cc1C	105%	108% (inactive)	105% (inactive)	92.7% (inactive)	87.4% (inactive)	1.56% (inactive)	85.8%	87.4%	-3.68% (inactive)	-1.13% (inactive)
COC(=O)Nc1sc2c(c1C(=O)N1CCOCC1)CCC(C)C2 (stereo not given)	89.5%	88.5% (inactive)	89.5% (inactive)	79.7% (inactive)	93.9% (inactive)	-1.66% (inactive)	95.6%	93.9%	-2.89% (inactive)	26% (inactive)
CN(C#N)c1nc(N2CCOCC2)nc(N2CCOCC2)n1	111%	120% (inactive)	111% (inactive)	81.7% (inactive)	92.8% (inactive)	3.22% (inactive)	89.5%	92.8%	-1.22% (inactive)	6.35% (inactive)
CC(C)COc1nc2ccccc2nc1C(C#N)C(=O)NC1CCCCC1 (stereo not given)	99%	105% (inactive)	99% (inactive)	80% (inactive)	84.9% (inactive)	-20.3% (inactive)	105%	84.9%	-4.67% (inactive)	31% (active)
CCOC(=O)N1CCN(CC(O)COc2ccccc2C(C)CC)CC1 (stereo not given)	104%	92.5% (inactive)	104% (inactive)	99% (inactive)	94.7% (inactive)	1.52% (inactive)	93.2%	94.7%	31.6% (active)	29.2% (inactive)
CCOC(=O)CSc1nnc(NC(=O)c2cccc(S(=O)(=O)N3CCCCC3)c2)s1	94%	87.5% (inactive)	94% (inactive)	79.6% (inactive)	101% (inactive)	9.55% (inactive)	91.2%	101%	-3.03% (inactive)	-1.67% (inactive)
O=c1oc2ccccc2c(O)c1C=NCc1ccccn1	88%	93.5% (inactive)	88% (inactive)	67.6% (inactive)	76.8% (inactive)	-10.5% (inactive)	87.3%	76.8%	-8.11% (inactive)	-5.57% (inactive)
CCSc1nncn1/N=C/c1ccc(OC)c(OC)c1	84%	124% (inactive)	84% (inactive)	91.8% (inactive)	91.6% (inactive)	-3.4% (inactive)	95%	91.6%	-0.9% (inactive)	-7.5% (inactive)
Nc1c(C(=O)NCCc2ccccc2)nnn1Cc1ccccc1	108%	97.5% (inactive)	108% (inactive)	89% (inactive)	95.8% (inactive)	11.2% (inactive)	84.7%	95.8%	-8.55% (inactive)	-1.45% (inactive)
O=S(=O)(c1cccs1)N1CCN(C/C=C/c2ccccc2)CC1	101%	91.5% (inactive)	101% (inactive)	83.3% (inactive)	82.9% (inactive)	1.57% (inactive)	81.4%	82.9%	-3.73% (inactive)	2.1% (inactive)
COc1cc2c(cc1OC)-c1cc(Nc3ccc4c(c3)OCCO4)nc(=O)n1CC2	91.5%	82.5% (inactive)	91.5% (inactive)	63.2% (inactive)	71.2% (inactive)	-6.86% (inactive)	78.1%	71.2%	-0.91% (inactive)	-4.17% (inactive)
O=C(COc1ccc(Cl)cc1)NCc1nnc(SCC(=O)Nc2ccc3c(c2)OCCO3)o1	102%	122% (inactive)	102% (inactive)	112% (inactive)	97.3% (inactive)	-3.68% (inactive)	101%	97.3%	2.82% (inactive)	-11.7% (inactive)
COc1ccc(CN(C(=O)c2oc3ccccc3c2C)C2CCS(=O)(=O)C2)cc1 (stereo not given)	86%	112% (inactive)	86% (inactive)	83.6% (inactive)	90.5% (inactive)	8.78% (inactive)	81.7%	90.5%	-4.13% (inactive)	-11.1% (inactive)
CCOC(=O)c1cc(C)n(CCCN2CCOCC2)c1C	90.5%	85% (inactive)	90.5% (inactive)	92.4% (inactive)	91.1% (inactive)	-4.19% (inactive)	95.2%	91.1%	-0.66% (inactive)	1.11% (inactive)

Compound	viability [1]	Her2 level [2]	viability [3]	viability [4]	viability [5]	differential viability (reversal) ([6]; H69AR cells + 2 uM doxorubicin)	viability [6, 9]	viability [6, 10]	inhibition [7]	inhibition [8]
Cc1nc2sc(C(c3ccco3)N3CCN(c4ccccc4F)CC3)c(O)n2n1 (stereo not given)	97%	85% (inactive)	97% (inactive)	101% (inactive)	97.5% (inactive)	7.17% (inactive)	90.3%	97.5%	-6.27% (inactive)	0.95% (inactive)
Cc1oc(-c2ccccc2F)nc1CS(=O)(=O)CC(=O)NCc1ccco1	116%	124% (inactive)	116% (inactive)	85.9% (inactive)	93.8% (inactive)	7.03% (inactive)	86.8%	93.8%	-3.2% (inactive)	-2.62% (inactive)
CCN(CC)C(=O)C1CCCN(Cc2ccc(N(C)C)cc2)C1 (stereo not given)	90.5%	96.5% (inactive)	90.5% (inactive)	100% (inactive)	89.5% (inactive)	-3.46% (inactive)	93%	89.5%	-1.82% (inactive)	-4.75% (inactive)
COc1cccc(OC)c1C(=O)N1CCN(S(=O)(=O)c2ccccc2)CC1	79.5%	82.5% (inactive)	79.5% (inactive)	82.9% (inactive)	97.2% (inactive)	15.2% (inactive)	82.1%	97.2%	-3.42% (inactive)	-2% (inactive)
O=C(NC1CCCCC1)N(Cc1ccccc1)Cc1ccco1	94.5%	98% (inactive)	94.5% (inactive)	101% (inactive)	100% (inactive)	3.09% (inactive)	97.3%	100%	0.54% (inactive)	-3.11% (inactive)
CCCn1cnc2c(c1=O)c1nc3ccccc3nc1n2Cc1ccccc1OC	99%	97% (inactive)	99% (inactive)	91.9% (inactive)	86.4% (inactive)	-1.82% (inactive)	88.2%	86.4%	-7.11% (inactive)	-2.22% (inactive)
O=C1CC(Cc2ccccc2)C(=O)N1CCCn1ccnc1 (stereo not given)	101%	102% (inactive)	101% (inactive)	103% (inactive)	92.2% (inactive)	8.18% (inactive)	84%	92.2%	-3.85% (inactive)	-0.5% (inactive)
Cn1cnc(S(=O)(=O)NCc2cccs2)c1	102%	102% (inactive)	102% (inactive)	96.5% (inactive)	95.5% (inactive)	7.67% (inactive)	87.8%	95.5%	0.68% (inactive)	-1.9% (inactive)
Cc1c(NC(=O)CN2c3cccc4cccc(c34)S2(=O)=O)c(=O)n(-c2ccccc2)n1C	122%	93% (inactive)	122% (inactive)	82.6% (inactive)	102% (inactive)	19.1% (inactive)	82.5%	102%	-4.27% (inactive)	7.9% (inactive)
CC(C)(C)Nc1nc(NC(C)(C)C)nc(-n2ccnc2)n1	122%	80% (inactive)	122% (inactive)	69% (inactive)	88.6% (inactive)	1.06% (inactive)	87.6%	88.6%	-0.26% (inactive)	10.8% (inactive)
c1cn(CC2(Cn3ccnc3)COC2)cn1	103%	70.5% (inactive)	103% (inactive)	83% (inactive)	99.7% (inactive)	12% (inactive)	87.8%	99.7%	-3.77% (inactive)	-0.79% (inactive)
Cc1n[nH]c(C)c1S(=O)(=O)N1CCCCCC1	98%	80% (inactive)	98% (inactive)	105% (inactive)	101% (inactive)	0.14% (inactive)	101%	101%	-1.58% (inactive)	-3.17% (inactive)
Cc1cccc(N2CCN(C(=O)Cn3ccc4ccccc4c3=O)CC2)c1C	90.5%	81% (inactive)	90.5% (inactive)	94.1% (inactive)	95% (inactive)	-1.24% (inactive)	96.2%	95%	-4.34% (inactive)	-2.91% (inactive)
O=c1sc(Nc2ccccc2)nc2ccsc12	96.5%	47% (active)	96.5% (inactive)	60.4% (inactive)	75.9% (inactive)	-2.11% (inactive)	78%	75.9%	-8.16% (inactive)	-3% (inactive)
CCCn1c(SCC(=O)NCCc2ccccc2)nnc1-c1ccccn1	97.5%	100% (inactive)	97.5% (inactive)	108% (inactive)	93.9% (inactive)	-11.1% (inactive)	105%	93.9%	-2.8% (inactive)	-5.16% (inactive)
Cc1csc(NC(=O)c2cc3c(s2)-c2ccccc2OC3)n1	91%	92.5% (inactive)	91% (inactive)	75% (inactive)	37.7% (active)	-17.7% (inactive)	55.5%	37.7%	-2.82% (inactive)	-1% (inactive)
